Assay outcomes as filed in PubChem BioAssay.
G6PDH counter: L. mesenteroides G6PDH inhibitors, counter-screen for G6PDH-coupled screening assays, biochemical, Leuconostoc mesenteroides enzyme; inhibition, % at 5 µM; AID 1020, 2008; Purified L. mesenteroides G6PDH, diaphorase/resazurin coupled fluorescence, 45 min; glucose-6-phosphate dehydrogenase [Leuconostoc mesenteroides]; hit rate 0.12% among 200,000
Lmaj promast: Leishmania major promastigote growth inhibition, primary screen. AID 1063, 2008. inhibition, % at 10 µM. Leishmania major promastigotes, resazurin fluorescence viability. hit rate 9% among 200,000;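 also: promastigotes grown with compound for 44 hours at 28 °C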
Diaphorase inh: diaphorase inhibitors and chemical oxidizers, primary screen, counter-screen for diaphorase-coupled primary assays, biochemical, uHTS, resorufin fluorescence. diaphorase resazurin-to-resorufin fluorescence, NADH, 16 min; bacterial (C. kluyveri) enzyme, not human. inhibition, % at 20 µM. hit rate 0.69% among 190,000. AID 1217, 2008;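 active = primary screen inhibition at 20 µM above a set limit, cut at about 50% in these data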;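 also: plate controls were DMSO with full reaction for no effect and wells lacking NADH for full effect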
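Benchmarks: positive control wells lacking NADH, neutral wells with DMSO only. System: bacterial diaphorase enzyme (C. kluyveri). Input: 0.14 U/mL diaphorase, enzyme working solution. Detection: resorufin fluorescence, excitation 544 nm, emission 590 nm. Times: 16-min room-temperature incubation before reading.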
Diaphorase act: compounds boosting diaphorase resazurin reduction – biochemical, uHTS, resorufin fluorescence, counter-screen for diaphorase-coupled primary assays, primary screen; Diaphorase/resazurin coupled assay, 16 min; hits give high values; 1 = vehicle wells, 0 = NADH-free wells; activation factor at 20 µM; hit rate 0.005% among 190,000; AID 1229, 2008;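 active = diaphorase activity raised at least twofold by the compound at 20 µM; inactive = activation factor below 2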
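Assay system: Purified diaphorase enzyme from Clostridium kluyveri | Amount: Enzyme 0.07 U/mL final | Dosing: Compound 20 µM once, DMSO 1% | Timing: 16 min reaction at room temperature | Detection: Fluorescence, excitation 544 nm and emission 590 nm | Evaluation: Higher resorufin formation from activation or reduction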
WT yeast gro inh: growth inhibition of WT strain, primary screen, mitochondrial fusion inhibitor project, WT and mutant strains, chemical genetic. AID 1362, 2008. mitochondrial fusion phenotypic screen. inhibition, % at 10 µM. hit rate 2.1% among 190,000; in the data active = inhibition above about 58%; tested in S. cerevisiae
* = called active by the depositor; x = not tested or not shown. This is a sample that favours compounds with a hit; in the whole collection about 11% have one here. Rule as the data show it, unless noted: active = inhibition above about 50%; inactive = the rest.

SMILES	G6PDH counter	Lmaj promast	Diaphorase inh	Diaphorase act	WT yeast gro inh
CSCCC(NC(=O)COc1ccccc1)C(=O)N1CCN(c2ccccc2F)CC1 (centres undefined)	7.0	1.2	22.4	0.8	16.1
O=C(CSC1=NC2(CCCCC2)N=C1c1ccccc1)Nc1ccc2c(c1)OCCO2	17.4	16.6	15.8	0.8	23.7
CCOC(=O)C(NC(=O)Nc1ccc(C(N)=O)cc1)(c1ccccc1)C(F)(F)F (centres undefined)	2.5	0.7	10.4	0.9	-12.1
CCN(CC)C(=O)CSc1nc(N)c2c3c(sc2n1)CC(C)CC3 (centres undefined)	-1.1	64.2*	13.4	0.9	32.7
CCCCc1c(C)nc2ccc(Br)cc2c1SC(N)N	10.0	-1.8	-2.4	1	-17.6
CCCC1C2CN(C(C)C)CC=C2C(C#N)=C(N)C1(C#N)C#N (centres undefined)	22.4	76.4*	34.8	0.7	39.1
O=C1C(Cl)=C(NCCc2ccccc2)C(=O)N1CCc1ccccc1	3.4	-7.2	-3.7	1	x
O=C(O)[C@H](Cc1ccccc1)NC(=O)N1CCOCC1	1.2	70.4*	10.0	0.9	-4.5
Cc1cc(=S)[nH]c2c(C)cccc12	2.1	5.1	20.3	0.8	15.5
OCCCCNCc1ccc(OCc2ccc(Cl)cc2Cl)cc1	0.9	100.5*	-15.5	1.2	31.9
CN1CCN(S(=O)(=O)c2ccc(NC(=O)COc3ccccc3Cl)cc2)CC1	5.0	-6.9	-13.9	1.1	2.2
CN1CCN(NC(=O)c2cc(S(=O)(=O)N3CCOCC3)c(Cl)cc2Cl)CC1	-8.4	49.0	8.9	0.9	1.8
CN(C)c1ccnc(N(Cc2ccccc2)Cc2ccccc2)c1C#N	-3.2	97.6*	25.0	0.8	80.5*
N/C(=N\OC(=O)N1c2ccccc2Sc2ccccc21)c1ccccc1	-3.5	91.0*	20.0	0.8	65.7*
CCOC(=O)C1(CC2CCCCO2)CCN(Cc2nc(C(C)C)cs2)CC1 (centres undefined)	4.8	4.3	11.8	0.9	5.4
O=C(C[n+]1cccc(/C=N/O)c1)N1CCCc2ccccc21	4.7	-3.0	12.5	0.9	-8.2
CSc1cccc(NC(=O)C(C)NS(=O)(=O)c2ccc(F)cc2)c1 (centres undefined)	5.0	-6.1	7.6	0.9	1.4
Cc1cccc(-c2ncc(CN3CCCC(CO)(Cc4ccccc4C)C3)cn2)c1 (centres undefined)	9.3	15.0	23.4	0.8	60.3*
Cc1ccc(S(=O)(=O)NN/C(=N/S(=O)(=O)c2ccccc2)c2ccccc2)cc1	1.6	-9.3	1.7	1	-2.5
Cc1nc([N+](=O)[O-])c(Br)n1Cc1ccc(Cl)c(Cl)c1	3.5	100.5*	8.7	0.9	47.4
CCOC(=O)C1=C(N)N(c2ccccc2)C2=C(C(=O)CCC2)C1c1cccnc1 (centres undefined)	8.2	72.0*	11.5	0.9	-6.6
CSCCC(NC(N)=O)C(=O)NCc1ccc(Cl)cc1 (centres undefined)	2.0	-4.3	-1.9	1	-2.5
CCOC(=O)C1(CCCc2ccccc2)CCN(C2CCSCC2)CC1	6.7	84.9*	16.3	0.8	39.1
CCOC(=O)Nc1sc2c(c1C(=O)OCC)CCC2	4.1	2.6	13.9	0.9	-2.7
CC(=O)N/C(=C\c1ccc(F)cc1)C(=O)N(C)C	-1.8	-3.2	6.0	0.9	1.2
Cc1ccc(N2C(=N)/C(=C3/Nc4ccccc4S3)C(c3ccccc3)C2=O)cc1 (centres undefined)	-25.5	100.2*	3.1	1	82.6*
CCC(C)(C)n1nnnc1C(c1cccs1)N1CCCCC1 (centres undefined)	14.2	14.2	16.0	0.8	7.6
COCC(C)OC(=O)c1c(N)n(CC(C)C)c2nc3ccccc3nc12 (centres undefined)	7.1	40.3	15.1	0.8	-14.7
CCN(CCNC(=O)C1CCN(S(C)(=O)=O)CC1)c1ccccc1	-13.1	-0.5	7.1	0.9	25.0
O=C(Nc1nc2c(s1)CCc1ccccc1-2)c1cccs1	13.8	24.7	33.6	0.7	9.5
